For one assay, the target named is T1, E-selectin (Homo sapiens, UniProt P16581).
T1 sequence (P16581 whole entry): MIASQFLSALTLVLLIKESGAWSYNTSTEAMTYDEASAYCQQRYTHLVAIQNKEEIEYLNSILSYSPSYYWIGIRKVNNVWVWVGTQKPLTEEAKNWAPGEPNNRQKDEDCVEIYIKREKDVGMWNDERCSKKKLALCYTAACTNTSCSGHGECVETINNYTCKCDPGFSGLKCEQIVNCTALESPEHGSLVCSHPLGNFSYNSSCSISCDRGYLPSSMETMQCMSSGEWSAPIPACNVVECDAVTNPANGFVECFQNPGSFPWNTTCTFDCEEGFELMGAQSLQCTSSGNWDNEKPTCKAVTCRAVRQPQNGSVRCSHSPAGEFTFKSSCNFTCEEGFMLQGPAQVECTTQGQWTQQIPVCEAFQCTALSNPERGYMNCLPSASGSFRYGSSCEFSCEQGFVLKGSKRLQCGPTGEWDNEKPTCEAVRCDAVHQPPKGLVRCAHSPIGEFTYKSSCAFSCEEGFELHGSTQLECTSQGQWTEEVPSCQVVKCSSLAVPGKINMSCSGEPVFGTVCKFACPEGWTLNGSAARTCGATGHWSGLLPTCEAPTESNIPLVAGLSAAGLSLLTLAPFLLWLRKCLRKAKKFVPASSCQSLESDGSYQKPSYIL
The assay is described as follows: Inhibitory activity against human chimeric E-selectin-Ig. In short, it runs like this:
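Competitive ELISA. sLeX-pentaceramide was adsorbed at 100 pmol per well and blocked with 5% BSA-PBS. E-selectin-Ig fusion (lectin, EGF and two complement regulatory repeats on human IgG1 hinge/CH2/CH3; cDNA from HUVEC mRNA) was precomplexed 30 min with biotin-anti-human IgG(Fc)/streptavidin-alkaline phosphatase. Compound at 100, 25, 6.25 or 1.56 µM final was preincubated with the complex 30 min, then 37 °C for 45 min. pNPP read at 405 nm; duplicates.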

Another assay addresses T2, P-selectin (Homo sapiens, UniProt P16109).
T2 sequence (P16109 whole entry): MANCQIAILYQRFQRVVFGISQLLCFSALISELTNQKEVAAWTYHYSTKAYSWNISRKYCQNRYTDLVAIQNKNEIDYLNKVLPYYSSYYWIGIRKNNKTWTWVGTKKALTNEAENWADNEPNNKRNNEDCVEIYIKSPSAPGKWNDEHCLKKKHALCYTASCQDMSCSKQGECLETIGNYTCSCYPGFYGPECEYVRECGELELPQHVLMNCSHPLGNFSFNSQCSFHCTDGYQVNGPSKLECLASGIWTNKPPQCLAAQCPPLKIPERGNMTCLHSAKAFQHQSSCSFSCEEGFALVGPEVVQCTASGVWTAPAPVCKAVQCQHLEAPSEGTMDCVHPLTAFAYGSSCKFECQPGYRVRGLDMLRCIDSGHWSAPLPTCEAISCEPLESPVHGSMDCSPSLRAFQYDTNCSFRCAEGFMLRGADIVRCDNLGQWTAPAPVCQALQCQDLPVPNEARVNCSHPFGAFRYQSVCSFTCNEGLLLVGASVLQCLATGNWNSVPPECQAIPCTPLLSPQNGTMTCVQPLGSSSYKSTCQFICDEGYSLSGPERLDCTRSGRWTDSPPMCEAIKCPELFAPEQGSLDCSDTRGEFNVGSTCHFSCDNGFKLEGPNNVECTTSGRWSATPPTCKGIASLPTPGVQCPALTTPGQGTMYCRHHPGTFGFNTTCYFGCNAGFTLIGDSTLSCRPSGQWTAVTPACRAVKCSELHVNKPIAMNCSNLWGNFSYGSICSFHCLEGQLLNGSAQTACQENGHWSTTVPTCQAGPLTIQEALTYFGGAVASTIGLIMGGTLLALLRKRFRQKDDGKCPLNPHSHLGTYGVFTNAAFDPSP
Briefly: Inhibitory activity against human chimeric Selectin P-Ig. An outline of the steps: (§1)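 Competition against binding of the sLeX pentasaccharide ceramide ligand to purified selectin-Ig. The fusions carry the lectin, EGF and two complement regulatory repeats on the human IgG1 hinge/Fc and were expressed in COS7 (transient) or CHO (stable) cells. The P-selectin cDNA came from HUVEC mRNA and the L-selectin cDNA from Jurkat mRNA, both by RT-PCR.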

A further assay concerns the target T3, L-selectin (Homo sapiens, UniProt P14151).
T3 sequence (P14151 whole entry): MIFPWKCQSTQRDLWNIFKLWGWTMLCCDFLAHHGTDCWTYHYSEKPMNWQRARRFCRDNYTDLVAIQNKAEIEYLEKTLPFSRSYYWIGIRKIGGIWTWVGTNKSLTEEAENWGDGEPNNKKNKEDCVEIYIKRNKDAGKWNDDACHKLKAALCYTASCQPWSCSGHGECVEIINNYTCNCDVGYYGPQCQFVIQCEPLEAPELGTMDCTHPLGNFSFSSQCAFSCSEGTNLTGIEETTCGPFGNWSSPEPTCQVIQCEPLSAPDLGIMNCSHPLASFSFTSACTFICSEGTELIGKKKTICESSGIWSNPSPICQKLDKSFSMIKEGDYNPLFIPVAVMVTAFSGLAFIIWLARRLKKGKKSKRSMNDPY
Briefly: Inhibitory activity against human chimeric L-selectin-Ig. An outline of the steps:
as §1

Turning to `CC(=O)N[C@H]1[C@H]([C@H](O)[C@H](O)CO)O[C@@](O[C@@H]2[C@H](O)[C@@H](O)[C@H](O[C@H]3[C@H](O[C@@H]4O[C@@H](C)[C@@H](O)[C@@H](O)[C@@H]4O)[C@@H](O)CO[C@@H]3CO)O[C@@H]2O)(C(=O)O)C[C@@H]1O`, the IC50 (commonly the point on the concentration scale where inhibition reaches its midpoint) was 240 µM against E-selectin, above 1000 µM against P-selectin and 220 µM at L-selectin.

In the case of `C[C@@H]1O[C@@H](O[C@@H]2CCO[C@H](CO)[C@H]2O[C@@H]2O[C@H](CO)[C@H](O)[C@H](OP(=O)(O)O)[C@H]2O)[C@@H](O)[C@H](O)[C@@H]1O`, the 50% inhibitory concentration (IC50) against E-selectin is above 1000 µM; on P-selectin it was above 1000 µM; at L-selectin it was 420 µM.

With `C[C@@H]1O[C@@H](O[C@@H]2CCO[C@H](CO)[C@H]2O[C@@H]2O[C@H](CO)[C@H](O)[C@H](OS(=O)(=O)O)[C@H]2O)[C@@H](O)[C@H](O)[C@@H]1O`, the 50% inhibitory concentration (IC50) is above 1000 µM against E-selectin, 560 µM at P-selectin and above 1000 µM at L-selectin.

As to `CC(=O)N[C@H]1CO[C@H](CO)[C@@H](O[C@@H]2O[C@H](CO)[C@H](O)[C@H](OS(=O)(=O)O)[C@H]2O)[C@@H]1O[C@@H]1O[C@@H](C)[C@@H](O)[C@@H](O)[C@@H]1O`, the half-inhibitory concentration (IC50) on E-selectin, against P-selectin and at L-selectin was above 1000 µM in each case.

As for `C[C@@H]1O[C@@H](O[C@H]2[C@H](O[C@@H]3O[C@H](CO)[C@H](O)[C@H](OS(=O)(=O)O)[C@H]3O)[C@@H](CO)OC[C@@H]2O)[C@@H](O)[C@H](O)[C@@H]1O`, the half-maximal inhibitory concentration (IC50) against E-selectin was above 1000 µM; on P-selectin, 670 µM; against L-selectin, above 1000 µM.

`CC(=O)N[C@H]1[C@H]([C@H](O)[C@H](O)CO)O[C@@](O[C@H]2[C@@H](O)[C@@H](CO)O[C@@H](O[C@@H]([C@H](O[C@@H]3O[C@@H](C)[C@@H](O)[C@@H](O)[C@@H]3O)[C@H](C=O)NC(C)=O)[C@H](O)CO)[C@@H]2O)(C(=O)O)C[C@@H]1O` [SIALYL LEWIS X]: the concentration for half-maximal inhibition (IC50) on E-selectin was 600 µM; at P-selectin, above 1000 µM; against L-selectin, above 1000 µM.

(Values after ChEMBL document CHEMBL1129038, “Studies on selectin blocker. 1. Structure-activity relationships of sialyl Lewis X analogs” (J Med Chem, 1996).)
